In ChEMBL document CHEMBL4396917, “Synthesis and biological evaluation of novel benzylidene-succinimide derivatives as noncytotoxic antiangiogenic inhibitors with anticolorectal cancer activity in vivo” (Eur J Med Chem, 2019):
Active and inactive are the calls of the source. No cut-off for these calls is given here.

Experiments:
NCM460 = test: Cytotoxicity against human NCM460 cells assessed as reduction in cell growth after 72 hrs by MTT assay; type: cell-based; details: NCM460, 72 h
HUVEC [1] = test: Antiangiogenic activity against VEGF-induced HUVEC assessed as inhibition of cell proliferation preincubated for 30 mins followed by VEGF addition measured after 24 hrs by MTT assay; type: functional, cell-based; details: Homo sapiens
How it was run: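 HUVECs seeded 24 h, starved 16 h in M200 with 2% FBS, pretreated 30 min with compound at 0.1, 1, 10, 20 or 40 μM, then stimulated with VEGF (25 ng/mL) for 24 h; viability read by MTT; IC50 determined.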

HUVEC [2] = test: Antiangiogenic activity against HUVEC assessed as inhibition of cell proliferation measured […] by MTT assay; type: functional, cell-based; details: Homo sapiens
HUVEC [3] = test: Cytotoxicity against HUVEC at 1 to 5 uM measured after 48 hrs; type: cell-based; details: human
HUVEC [4] = test: Induction of apoptosis in VEGF-stimulated HUVEC assessed as early apoptotic cells at 1 uM after 24 hrs by Annexin V-FITC/propidium iodide staining based flow cytometric analysis (reference value: 7%); type: cell-based; details: human
How it was run: (§1)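 HUVECs plated at 5×10^5 per well and treated 24 h with 1, 5, 10 or 20 μM. Detached and adherent cells were pooled, washed in ice-cold PBS and resuspended in fresh medium. 1×10^5 cells were stained with annexin-V-FITC in annexin-V buffer for 20 min in the dark, then PI (50 μg/mL) was added. Read-out by flow cytometry.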

HUVEC [5] = test: Induction of apoptosis in VEGF-stimulated HUVEC assessed as late apoptotic cells at 1 uM after 24 hrs by Annexin V-FITC/propidium iodide staining based flow cytometric analysis (reference value: 11.3%); type: cell-based; details: human; how it was run: as §1
HUVEC [6] = test: Induction of apoptosis in VEGF-stimulated HUVEC assessed as necrotic cells at 5 uM after 24 hrs by Annexin V-FITC/propidium iodide staining based flow cytometric analysis (reference value: 12.1%); type: cell-based; details: human; how it was run: as §1
HUVEC [7] = test: Induction of apoptosis in VEGF-stimulated HUVEC assessed as early apoptotic cells at 10 uM after 24 hrs by Annexin V-FITC/propidium iodide staining based flow cytometric analysis (reference value: 7%); type: cell-based; details: human; how it was run: as §1
HT-29 [8] = test: Induction of apoptosis in human HT-29 cells assessed as late apoptotic cells at 1 uM after 24 hrs by Annexin V-FITC/propidium iodide staining based flow cytometric analysis (reference value: 13.4%); type: cell-based; details: ht-29, 24 h
[9] = Induction of apoptosis in human HT-29 cells assessed as viable cells at 5 uM after 24 hrs by Annexin V-FITC/propidium iodide staining based flow cytometric analysis (reference value: 80.8 to 81.1%); type: cell-based; details: read-out: Activity
[10] = Induction of apoptosis in human HT-29 cells assessed as viable cells at 10 uM after 24 hrs by Annexin V-FITC/propidium iodide staining based flow cytometric analysis (reference value: 80.8%); type: cell-based; details: read-out: Activity
HT-29 [11] = test: Induction of apoptosis in human HT-29 cells assessed as late apoptotic cells at 10 uM after 24 hrs by Annexin V-FITC/propidium iodide staining based flow cytometric analysis (reference value: 13.4%); type: cell-based; details: ht-29, 24 h
[12] = Induction of apoptosis in human HT-29 cells assessed as viable cells at 20 uM after 24 hrs by Annexin V-FITC/propidium iodide staining based flow cytometric analysis (reference value: 80.8%); type: cell-based; details: read-out: Activity
HT-29 [13] = test: Induction of apoptosis in human HT-29 cells assessed as early apoptotic cells at 20 uM after 24 hrs by Annexin V-FITC/propidium iodide staining based flow cytometric analysis (reference value: 1.9%); type: cell-based; details: ht-29, 24 h
HT-29 [14] = test: Induction of apoptosis in human HT-29 cells assessed as caspase-3 cleavage up to 20 uM after 24 to 72 hrs by Western blot analysis; type: cell-based
[15] = target: Vascular endothelial growth factor receptor 2 (Homo sapiens) (UniProt P35968); test: Inhibition of VEGFR2 in VEGF-stimulated HUVEC assessed as suppression of VEGFR2 phosphorylation at Tyr1175 residue pre-incubated for 2 hrs followed by VEGF stimulation for 15 mins by Western blot analysis; type: cell-based
How it was run: (§2)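 HUVECs serum-starved overnight, pretreated 2 h with 1, 2.5, 5 or 10 μM compound, then stimulated 15 min with 50 ng/mL VEGF165. Lysed in Tris/EDTA/Triton/deoxycholate/SDS buffer with phosphatase and protease inhibitors. Protein equalized by Bradford, about 20 μg resolved on gradient SDS-PAGE. Blots probed for phospho and total VEGFR2 (Tyr1175), ERK1/2 (Thr202/Tyr204) and AKT (Ser473) against actin, with HRP/ECL detection.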

[16] = target: Vascular endothelial growth factor receptor 2 (Homo sapiens) (UniProt P35968); test: Inhibition of VEGFR2 in VEGF-stimulated HUVEC assessed as downregulation of AKT phosphorylation at Ser473 residue at 1 to 10 uM pre-incubated for 2 hrs followed by VEGF stimulation and measured after 15 mins by Western blot analysis; type: cell-based; how it was run: as §2
HUVEC [17] = test: Effect on total AKT expression in VEGF-induced HUVEC at 1 to 20 uM pre-incubated for 2 hrs followed by VEGF stimulation and measured after 15 mins by Western blot analysis; type: ADME, cell-based; details: human, 0.25 h
How it was run: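 HUVECs serum-starved overnight, pretreated with compound (methods: 1, 2.5, 5, 10 μM for 2 h; legend: 1, 5, 10, 20 μM for 1.5 h), then VEGF 50 ng/mL (methods: VEGF165, 15 min; legend: 30 min); lysates equalized by Bradford, ~20 μg protein resolved on gradient SDS-PAGE, immunoblotted, ECL detection.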

HT-29 [18] = test: Inhibition of Akt/mTOR signalling in human HT-29 cells assessed as reduction in STAT3 phosphorylation at Tyr705 residue incubated for 24 hrs by immunoblot analysis; type: cell-based
How it was run: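 HT29 cells were exposed to the indicated concentrations for 24 h. Cell lysates were then immunoblotted for the phosphorylated proteins.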

[19] = target: Serine/threonine-protein kinase mTOR (Homo sapiens) (UniProt P42345); test: Inhibition of mTOR (unknown origin) at 10 uM using myelin basic protein as substrate in presence of [gamma-33P]-ATP by scintillation counting analysis relative to control
How it was run: (§3)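 Radiometric kinase panel run by a contract lab. Kinase (5–10 mU) in 25 mM Tris pH 7.5, 0.02 mM EGTA, 0.66 mg/mL myelin basic protein, magnesium acetate and [γ-33P]-ATP (about 500 cpm/pmol). Started with Mg-ATP mix, 40 min at room temperature, stopped with 3% phosphoric acid. Spotted on P30 filters, washed in 75 mM phosphoric acid and methanol, scintillation counted. Mean ± SD of three independent experiments.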

[20] = target: Mitogen-activated protein kinase 1 (Homo sapiens) (UniProt P28482); test: Inhibition of ERK2 (unknown origin) at 10 uM using myelin basic protein as substrate in presence of [gamma-33P]-ATP by scintillation counting analysis relative to control; how it was run: as §3
[21] = target: Ribosomal protein S6 kinase beta-1 (Homo sapiens) (UniProt P23443); test: Inhibition of P70S6K (unknown origin) at 10 uM using myelin basic protein as substrate in presence of [gamma-33P]-ATP by scintillation counting analysis relative to control; how it was run: as §3
Ribosomal protein S6 kinase beta-1 (Homo sapiens), sequence (P23443 whole entry, looked up): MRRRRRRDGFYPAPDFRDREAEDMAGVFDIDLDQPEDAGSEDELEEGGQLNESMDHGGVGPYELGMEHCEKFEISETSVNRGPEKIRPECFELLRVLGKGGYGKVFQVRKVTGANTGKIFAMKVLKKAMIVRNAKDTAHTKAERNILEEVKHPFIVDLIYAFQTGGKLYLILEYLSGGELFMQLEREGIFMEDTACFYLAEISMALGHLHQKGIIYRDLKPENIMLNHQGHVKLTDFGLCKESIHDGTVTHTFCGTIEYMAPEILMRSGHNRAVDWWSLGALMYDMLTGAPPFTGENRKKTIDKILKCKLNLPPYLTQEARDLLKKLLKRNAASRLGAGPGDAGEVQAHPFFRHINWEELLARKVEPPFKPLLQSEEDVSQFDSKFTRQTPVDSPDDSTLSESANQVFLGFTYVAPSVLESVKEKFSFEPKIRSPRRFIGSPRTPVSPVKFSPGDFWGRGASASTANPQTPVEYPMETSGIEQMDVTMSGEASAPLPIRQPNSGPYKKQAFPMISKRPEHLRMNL

Vascular endothelial growth factor receptor 2 (Homo sapiens), sequence (P35968 whole entry): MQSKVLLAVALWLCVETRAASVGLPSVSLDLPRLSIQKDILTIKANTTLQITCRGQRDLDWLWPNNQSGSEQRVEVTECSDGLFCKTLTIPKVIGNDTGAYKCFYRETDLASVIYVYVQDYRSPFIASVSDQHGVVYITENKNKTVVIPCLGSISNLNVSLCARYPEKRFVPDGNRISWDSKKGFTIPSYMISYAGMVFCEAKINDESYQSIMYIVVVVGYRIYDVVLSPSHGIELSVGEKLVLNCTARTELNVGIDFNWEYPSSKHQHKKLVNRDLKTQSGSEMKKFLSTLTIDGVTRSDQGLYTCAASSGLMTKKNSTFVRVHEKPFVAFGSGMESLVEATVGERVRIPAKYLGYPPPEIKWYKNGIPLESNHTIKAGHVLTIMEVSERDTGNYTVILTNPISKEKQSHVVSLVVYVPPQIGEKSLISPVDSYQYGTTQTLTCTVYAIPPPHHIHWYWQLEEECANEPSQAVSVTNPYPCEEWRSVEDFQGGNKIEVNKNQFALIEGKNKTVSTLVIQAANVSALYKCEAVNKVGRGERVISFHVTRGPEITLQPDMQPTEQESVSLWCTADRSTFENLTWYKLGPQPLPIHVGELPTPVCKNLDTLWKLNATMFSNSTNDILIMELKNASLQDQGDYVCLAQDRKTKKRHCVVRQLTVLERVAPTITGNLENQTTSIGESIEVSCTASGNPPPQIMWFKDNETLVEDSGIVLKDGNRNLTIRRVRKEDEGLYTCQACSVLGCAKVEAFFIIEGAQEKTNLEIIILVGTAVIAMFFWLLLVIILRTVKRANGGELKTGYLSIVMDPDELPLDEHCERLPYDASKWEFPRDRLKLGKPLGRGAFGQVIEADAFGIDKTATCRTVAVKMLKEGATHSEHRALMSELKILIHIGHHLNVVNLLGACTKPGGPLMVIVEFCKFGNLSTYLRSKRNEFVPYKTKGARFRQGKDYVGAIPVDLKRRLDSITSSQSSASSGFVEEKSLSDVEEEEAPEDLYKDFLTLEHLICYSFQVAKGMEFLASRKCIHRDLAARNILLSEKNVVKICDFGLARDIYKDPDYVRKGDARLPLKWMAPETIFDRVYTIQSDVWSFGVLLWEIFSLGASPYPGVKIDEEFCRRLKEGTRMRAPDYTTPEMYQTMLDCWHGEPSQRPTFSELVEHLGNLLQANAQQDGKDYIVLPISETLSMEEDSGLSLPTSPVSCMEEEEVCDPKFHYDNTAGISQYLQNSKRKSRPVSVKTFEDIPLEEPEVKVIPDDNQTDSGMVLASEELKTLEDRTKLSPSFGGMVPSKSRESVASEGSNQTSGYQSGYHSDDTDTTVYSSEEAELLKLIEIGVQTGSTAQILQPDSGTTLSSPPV
Mitogen-activated protein kinase 1 (Homo sapiens), sequence (P28482 whole entry): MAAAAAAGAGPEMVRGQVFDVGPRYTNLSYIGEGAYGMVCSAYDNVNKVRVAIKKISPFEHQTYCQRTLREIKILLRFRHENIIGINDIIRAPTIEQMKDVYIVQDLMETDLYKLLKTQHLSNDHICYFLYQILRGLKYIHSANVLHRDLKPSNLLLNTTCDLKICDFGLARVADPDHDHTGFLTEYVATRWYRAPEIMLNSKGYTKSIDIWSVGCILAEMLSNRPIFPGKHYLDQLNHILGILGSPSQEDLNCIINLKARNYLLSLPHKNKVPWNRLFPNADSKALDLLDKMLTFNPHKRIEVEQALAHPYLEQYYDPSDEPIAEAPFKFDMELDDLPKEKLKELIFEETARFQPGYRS

For `COc1ccc(NC(=O)c2cccc(/C=C3\CC(=O)N(c4ccc(C)cc4)C3=O)c2)cc1`, the IC50 (NCM460) was over 100 µM, the IC50 (HUVEC [1]) was 8.56 µM and the inhibition (HUVEC [2]) was “Dose-dependent effect”. The IC50 (HUVEC [2]; 0.5 h) was 26.6 µM, the Activity (HUVEC [3]) was “Non-Toxic” and the Activity (HUVEC [4]) was 10.7%. The Activity (HUVEC [5]) was 10.4%, the Activity (HUVEC [6]) was 4.8% and the Activity (HUVEC [7]) was 10.8%. It also gave an Activity (HT-29 [8]) of 14.4%, a viability at 24 h, 5 µM [9] of 75.8 to 77.9% and a viability at 24 h, 10 µM [10] of 77.2%. The Activity (HT-29 [11]) was 19%, the viability at 24 h, 20 µM [12] was 78.9% and the Activity (HT-29 [13]) was 1.7%. For the same compound, the Activity (HT-29 [14]) was “Non-Toxic”, the inhibition [15] was “Dose-dependent effect” and the inhibition [16] was “Active”. The Activity (HUVEC [17]) was “Not Active”, the inhibition (HT-29 [18]) was “Dose-dependent effect” and the inhibition [19] was 93.8%. The inhibition [20] was 50 to 70% and the inhibition [21] was 50 to 70%.
